Calls of active or inactive are those of the source. No cut-off for these calls is given here.
How the values were obtained:
[1] = Induction of preadipocyte differentiation into matured adipocyte in mouse ST-13 cells at 20 uM incubated for 2 to 8 days followed by compound wash out measured on day 12 by oil red O staining based phase contrast microscopy relative to control; assay type: functional
In short: (§1)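 Mouse ST-13 preadipocytes were seeded on day 1 at 1 × 10^4 cells/mL in DME/F-12 with 10% FBS and penicillin/streptomycin, at 37 °C under 5% CO2. Medium containing compound, or 20 nM rosiglitazone as positive control, was renewed on days 2, 5 and 8. On day 12 cells were formalin-fixed, rinsed in 60% 2-propanol, stained with 0.24% Oil Red O and imaged by phase-contrast microscopy at 100×.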

[2] = Induction of preadipocyte differentiation into matured adipocyte in mouse ST-13 cells at 40 uM incubated for 2 to 8 days followed by compound wash out measured on day 12 by oil red O staining based phase contrast microscopy relative to control; assay type: functional; in short: as §1
Escherichia coli = assay: Antibacterial activity against Escherichia coli at 25 ug/ml; assay type: functional, organism-based
Micrococcus luteus = assay: Antibacterial activity against Micrococcus luteus at 25 ug/ml; assay type: functional, organism-based
Candida albicans = assay: […] activity against Candida albicans at 25 ug/ml; assay type: functional, organism-based

SMILES: CC1=C(C[C@H](O)CC/C=C/C=C/[C@@H](C)[C@@H](O)/C(C)=C/[C@@H](C)O)OC(C)(O)C1=O (stereo partly specified)
- Activity [1]: 9%

SMILES: CCCCC(=O)O[C@H](C)/C=C(\C)[C@H](O)[C@H](C)/C=C/C=C/CC[C@@H](O)CC1=C(C)C(=O)C(C)(O)O1 (stereo partly specified)
- Activity [1]: 22%
- Activity [2]: 33%
- Activity (Escherichia coli): inactive
- Activity (Micrococcus luteus): inactive
- Activity (Candida albicans): inactive

SMILES: CCCCC(=O)[C@H](C)/C=C(\C)[C@H](O)[C@H](C)/C=C/C=C/CC[C@@H](O)CC1=C(C)C(=O)C(C)(O)O1 (stereo partly specified)
- Activity [1]: 45%
- Activity [2]: 73%
- Activity (Escherichia coli): inactive
- Activity (Micrococcus luteus): inactive
- Activity (Candida albicans): inactive

Source: ChEMBL document CHEMBL4145633, “Linfuranones B and C, Furanone-Containing Polyketides from a Plant-Associated Sphaerimonospora mesophila” (2018)
